Results from ChEMBL document CHEMBL3864137, “Design, Synthesis, and Pharmacological Evaluation of 2-(2,5-Dimethyl-5,6,7,8-tetrahydroquinolin-8-yl)-N-aryl Propanamides as Novel Smoothened (Smo) Antagonists” (J Med Chem, 2016).
Each block holds one molecule with its values, some of them ahead of it. Calls of active or inactive are those of the source. The rule behind the calls is not given here.

What was measured:
[1] = biological target: Protein smoothened (Mus musculus, UniProt P56726); test: Inhibition of Smo-mediated Hh signalling pathway in mouse Shh Light2 cells by Gli-luciferase reporter gene assay; assay type: cell-based
Chain of Protein smoothened (P56726 whole entry): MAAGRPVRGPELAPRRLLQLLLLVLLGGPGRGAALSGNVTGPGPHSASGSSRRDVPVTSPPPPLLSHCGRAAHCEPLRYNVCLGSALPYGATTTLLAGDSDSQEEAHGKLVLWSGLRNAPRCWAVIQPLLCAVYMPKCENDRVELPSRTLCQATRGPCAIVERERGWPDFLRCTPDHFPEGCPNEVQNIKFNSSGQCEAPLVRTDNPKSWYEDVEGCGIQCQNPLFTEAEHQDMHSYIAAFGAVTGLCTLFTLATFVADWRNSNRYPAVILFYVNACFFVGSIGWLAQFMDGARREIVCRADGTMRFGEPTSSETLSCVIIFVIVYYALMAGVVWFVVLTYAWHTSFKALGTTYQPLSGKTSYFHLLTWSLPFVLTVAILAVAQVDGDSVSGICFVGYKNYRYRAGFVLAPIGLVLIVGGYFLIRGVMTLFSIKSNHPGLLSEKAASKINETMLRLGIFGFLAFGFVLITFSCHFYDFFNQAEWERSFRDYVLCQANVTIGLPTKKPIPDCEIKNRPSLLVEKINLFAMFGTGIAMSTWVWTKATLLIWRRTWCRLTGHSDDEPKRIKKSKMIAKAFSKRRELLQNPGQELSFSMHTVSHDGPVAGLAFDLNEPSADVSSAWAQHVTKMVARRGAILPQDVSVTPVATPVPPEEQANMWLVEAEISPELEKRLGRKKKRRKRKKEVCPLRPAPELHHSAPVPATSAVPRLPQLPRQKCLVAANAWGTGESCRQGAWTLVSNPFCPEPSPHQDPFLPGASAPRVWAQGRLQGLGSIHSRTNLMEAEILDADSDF
Procedure, shortened: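 Light II cells (NIH-3T3 stably carrying a Gli-responsive firefly luciferase reporter plus a Renilla luciferase vector), seeded in 96-well plates and treated. Firefly/Renilla activity in the lysates read by dual luciferase assay on a luminometer. IC50 is the mean ± SD of three separate experiments.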

[2] = biological target: Protein smoothened (Homo sapiens) (UniProt Q99835); conditions: HEK293, 5 uM
Chain of Protein smoothened (Homo sapiens) (Q99835 whole entry): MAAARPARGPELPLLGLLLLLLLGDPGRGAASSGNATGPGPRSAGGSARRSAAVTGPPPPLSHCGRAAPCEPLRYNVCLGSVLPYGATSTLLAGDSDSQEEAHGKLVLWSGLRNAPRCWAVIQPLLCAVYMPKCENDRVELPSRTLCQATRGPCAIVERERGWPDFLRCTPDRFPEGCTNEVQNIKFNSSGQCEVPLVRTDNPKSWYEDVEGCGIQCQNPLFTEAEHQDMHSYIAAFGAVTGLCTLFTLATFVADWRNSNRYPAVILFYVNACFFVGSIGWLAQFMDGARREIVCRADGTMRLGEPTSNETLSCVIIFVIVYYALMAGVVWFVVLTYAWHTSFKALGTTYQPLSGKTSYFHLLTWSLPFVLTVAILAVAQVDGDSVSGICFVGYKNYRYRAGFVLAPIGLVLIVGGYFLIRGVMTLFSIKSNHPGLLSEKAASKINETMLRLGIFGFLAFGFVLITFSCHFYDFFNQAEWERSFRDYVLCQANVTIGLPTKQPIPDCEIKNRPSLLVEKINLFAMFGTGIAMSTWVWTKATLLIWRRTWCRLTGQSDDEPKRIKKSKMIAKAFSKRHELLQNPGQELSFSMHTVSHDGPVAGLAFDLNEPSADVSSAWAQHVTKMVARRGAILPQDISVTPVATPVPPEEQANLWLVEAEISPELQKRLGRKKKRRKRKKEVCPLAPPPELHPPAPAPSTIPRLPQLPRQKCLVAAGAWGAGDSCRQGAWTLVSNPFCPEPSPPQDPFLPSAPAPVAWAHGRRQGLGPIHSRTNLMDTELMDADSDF

[3] = biological target: Protein smoothened (Homo sapiens) (UniProt Q99835); conditions: HEK293, 5 uM; remark: listed apart in the source
[4] = Cytotoxicity against mouse L1210 cells by MTT assay; assay type: functional, cell-based
[5] = biological target: Protein smoothened (Mus musculus) (UniProt P56726); test: Potency index, ratio of vismodegib IC50 to test compound IC50 for Smo-mediated Hh signalling pathway in mouse Shh Light2 cells; assay type: cell-based
Chain of Protein smoothened (Mus musculus) (P56726 whole entry): as the sequence (P56726 whole entry) above
Procedure, shortened: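 Ratio of reference to test IC50, both taken from the Gli-luc dual luciferase assay in light II cells (NIH-3T3 with stable Gli-firefly reporter and Renilla vector). IC50 values are from three separate experiments.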

[6] = Cytotoxicity against human KB cells; assay type: toxicity, cell-based
[7] = biological target: Voltage-gated inwardly rectifying potassium channel KCNH2 (Homo sapiens, UniProt Q12809); test: Inhibition of human ERG
Chain of Voltage-gated inwardly rectifying potassium channel KCNH2 (Q12809 whole entry): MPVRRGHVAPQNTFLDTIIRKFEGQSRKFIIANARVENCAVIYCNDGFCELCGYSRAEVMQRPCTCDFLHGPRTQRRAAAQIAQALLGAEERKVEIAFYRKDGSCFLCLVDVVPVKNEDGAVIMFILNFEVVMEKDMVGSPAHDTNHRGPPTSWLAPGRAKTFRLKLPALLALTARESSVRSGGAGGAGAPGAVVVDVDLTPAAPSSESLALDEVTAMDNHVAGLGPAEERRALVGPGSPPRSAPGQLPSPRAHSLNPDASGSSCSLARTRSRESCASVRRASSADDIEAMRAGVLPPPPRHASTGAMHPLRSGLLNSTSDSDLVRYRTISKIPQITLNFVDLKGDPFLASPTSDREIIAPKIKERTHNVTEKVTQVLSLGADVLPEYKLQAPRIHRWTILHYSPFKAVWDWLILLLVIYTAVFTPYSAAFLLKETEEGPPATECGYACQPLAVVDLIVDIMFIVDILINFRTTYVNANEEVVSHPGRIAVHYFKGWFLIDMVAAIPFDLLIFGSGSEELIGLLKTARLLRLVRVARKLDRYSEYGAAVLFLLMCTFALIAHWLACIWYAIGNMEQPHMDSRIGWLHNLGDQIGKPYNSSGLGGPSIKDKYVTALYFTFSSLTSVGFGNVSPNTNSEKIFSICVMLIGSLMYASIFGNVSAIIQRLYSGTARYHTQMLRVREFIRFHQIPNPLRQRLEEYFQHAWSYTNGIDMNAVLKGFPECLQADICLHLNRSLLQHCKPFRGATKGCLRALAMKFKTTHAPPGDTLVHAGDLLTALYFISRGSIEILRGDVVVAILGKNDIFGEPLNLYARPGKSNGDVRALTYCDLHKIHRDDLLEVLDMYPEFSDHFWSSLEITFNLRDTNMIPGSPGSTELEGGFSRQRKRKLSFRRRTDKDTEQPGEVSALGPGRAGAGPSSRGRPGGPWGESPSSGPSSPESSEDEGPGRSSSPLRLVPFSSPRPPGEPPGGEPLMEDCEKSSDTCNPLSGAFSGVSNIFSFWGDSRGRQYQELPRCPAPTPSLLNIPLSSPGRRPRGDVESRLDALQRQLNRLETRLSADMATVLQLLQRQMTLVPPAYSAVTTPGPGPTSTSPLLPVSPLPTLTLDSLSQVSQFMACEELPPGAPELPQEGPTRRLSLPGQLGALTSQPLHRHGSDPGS

[8] = biological target: Protein smoothened (Mus musculus) (UniProt P56726); test: Inhibition of Smo-mediated Hh signalling pathway in mouse Shh Light2 cells assessed as suppression of Gli1-mRNA expression at 0.1 uM measured after 36 hrs by RT-qPCR analysis; assay type: cell-based
[9] = biological target: Protein smoothened (Homo sapiens) (UniProt Q99835); test: Antagonist activity at wild-type Smo (unknown origin) expressed in mouse Shh Light2 cells assessed as suppression of Gli-mRNA expression measured after 36 hrs by dual luciferase reporter gene assay; assay type: cell-based; conditions: in the assay text read “Gli-luciferase activity” for “Gli-mRNA expression”
Procedure, shortened: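 Light II cells transfected with wild-type Smo plasmid to drive Gli-luciferase, exposed to compound for 36 h, then harvested for dual luciferase reporter assay. Mean ± SD.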

[10] = biological target: Protein smoothened (Homo sapiens) (UniProt Q99835); test: Displacement of BODIPY-cyclopamine from human Smo expressed in HEK293 cells at 0.1 uM measured after 10 hrs by DAPI staining based fluorescence microscopic assay; assay type: cell-based
Procedure, shortened: (§1)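 HEK293 cells on coverslips transfected with hSmo constructs and incubated with BODIPY-cyclopamine plus test drug for 10 h. After PBS wash, paraformaldehyde fixation and Triton X-100 permeabilization, cells were either analysed by FACS or DAPI-mounted for fluorescence microscopy; three experiments.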

[11] = biological target: Protein smoothened (Homo sapiens) (UniProt Q99835); test: Displacement of BODIPY-cyclopamine from human Smo expressed in HEK293 cells at 0.1 uM measured after 10 hrs by FACS analysis; assay type: cell-based; procedure, shortened: as §1
[12] = test system: Medulloblastoma cell; test: Antiproliferative activity against mouse medulloblastoma cells isolated from Ptch+/- p53-/- mouse measured after 72 hrs by MTS assay; assay type: functional
Procedure, shortened: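 Medulloblastoma cells from Ptch+/-;p53-/- allografts in nude mice, minced and collagenase-digested, grown in Neurobasal A with B-27, EGF 20 ng/ml, bFGF 20 ng/ml, nonessential amino acids and N-acetyl cysteine 60 µg/ml. Seeded in 96-well plates, treated 72 h, viability read by MTS; mean ± SD.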

[13] = Induction of apoptosis in mouse medulloblastoma cells isolated from Ptch+/- p53-/- mouse assessed as early apoptotic cells at 10 uM measured after 24 hrs by Annexin V-FITC/propidium iodide staining based flow cytometry (reference value: 0.7%); assay type: functional, Medulloblastoma cell
[14] = Induction of apoptosis in mouse medulloblastoma cells isolated from Ptch+/- p53-/- mouse assessed as late apoptotic cells at 10 uM measured after 24 hrs by Annexin V-FITC/propidium iodide staining based flow cytometry (reference value: 0.1%); assay type: functional, Medulloblastoma cell
[15] = biological target: Protein smoothened (Mus musculus) (UniProt P56726); test: Inhibition of Smo in mouse medulloblastoma cells isolated from Ptch+/- p53-/- mouse assessed as decrease in Gli1-mRNA expression at 0.1 uM by qRT-PCR analysis
[16] = Half life in Sprague-Dawley rat at 3 mg/kg, po; assay type: ADME, organism-based; conditions: in vivo
Procedure, shortened: (§2)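 SD rats; single dose 1.0 mg/kg i.v. or 3.0 mg/kg p.o., vehicle DMSO, Tween 80, normal saline. Plasma concentration–time profiles give CL, Vss, T1/2, Cmax, Tmax, AUC0-∞ and MRT, with oral bioavailability F estimated from p.o. versus i.v. exposure. Values are the average of three runs.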

[17] = Half life in Sprague-Dawley rat at 1 mg/kg, iv; assay type: ADME, organism-based; conditions: in vivo; procedure, shortened: as §2
[18] = Tmax in Sprague-Dawley rat at 3 mg/kg, po; assay type: ADME, organism-based; conditions: in vivo; procedure, shortened: as §2
[19] = Cmax in Sprague-Dawley rat at 3 mg/kg, po; assay type: ADME, organism-based; design: dose 3 mg/kg, route oral; conditions: in vivo; procedure, shortened: as §2
[20] = AUClast in Sprague-Dawley rat at 3 mg/kg, po; assay type: ADME, organism-based; design: dose 3 mg/kg, time 0 - last, route oral; conditions: in vivo; procedure, shortened: as §2
[21] = AUClast in Sprague-Dawley rat at 1 mg/kg, iv; assay type: ADME, organism-based; design: dose 1 mg/kg, time 0 - last, route intravenous; conditions: in vivo; procedure, shortened: as §2
[22] = AUC (0 to infinity) in Sprague-Dawley rat at 3 mg/kg, po; assay type: ADME, organism-based; design: dose 3 mg/kg, route oral, time infinity; conditions: in vivo; procedure, shortened: as §2
[23] = AUC (0 to infinity) in Sprague-Dawley rat at 1 mg/kg, iv; assay type: ADME, organism-based; design: dose 1 mg/kg, time infinity, route intravenous; conditions: in vivo; procedure, shortened: as §2
[24] = Clearance in Sprague-Dawley rat at 1 mg/kg, iv; assay type: ADME, organism-based; conditions: in vivo; procedure, shortened: as §2
[25] = MRT (0 to infinity) in Sprague-Dawley rat at 3 mg/kg, po; assay type: ADME, organism-based; conditions: in vivo; procedure, shortened: as §2
[26] = MRT (0 to infinity) in Sprague-Dawley rat at 1 mg/kg, iv; assay type: ADME, organism-based; conditions: in vivo; procedure, shortened: as §2
[27] = Volume of distribution at steady state in Sprague-Dawley rat at 1 mg/kg, iv; assay type: ADME, organism-based; conditions: in vivo, read-out: Vdss; procedure, shortened: as §2
[28] = In vivo inhibition of Smo-mediated Hh signalling pathway in athymic nude mouse implanted with mouse Ptch+/- p53-/- medulloblastoma cells assessed as suppression of Gli1-mRNA expression at 25 and 50 mg/kg, ip bid for 13 days measured 4 hrs post last dose by RT-qPCR analysis; assay type: functional, organism-based
Procedure, shortened: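 Nude mice bearing subcutaneous Ptch+/-;p53-/- medulloblastoma allografts dosed i.p. twice daily for 13 days. Tumors collected 4 h after the last dose for Gli1 mRNA measurement; mean ± SD.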

[29] = Oral bioavailability in Sprague-Dawley rat at 3 mg/kg; assay type: ADME, organism-based; conditions: in vivo; procedure, shortened: as §2
[30] = Antitumor activity against mouse Ptch+/- p53-/- medulloblastoma cells implanted in athymic nude mouse assessed as tumor growth inhibition at 25 mg/kg, ip bid for 13 days relative to control; assay type: functional; conditions: Medulloblastoma cell, 312 h, read-out: TGI
Procedure, shortened: (§3)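 Primary Ptch+/-;p53-/- medulloblastoma passaged subcutaneously in athymic nude mice as 1 mm3 fragments in the right flank. Dosing began at 100–150 mm3: i.p. 25 or 50 mg/kg twice daily for 13 days. Calipers twice weekly, volume = L×W²/2, TGI from volume change against vehicle. Body weight tracked; tumor mean ± SEM, weight mean ± SD.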

[31] = Antitumor activity against mouse Ptch+/- p53-/- medulloblastoma cells implanted in athymic nude mouse assessed as tumor growth inhibition at 50 mg/kg, ip bid for 13 days relative to control; assay type: functional; conditions: Medulloblastoma cell, 312 h, read-out: TGI; procedure, shortened: as §3
[32] = test system: Mus musculus; test: Toxicity in athymic nude mouse implanted with mouse Ptch+/- p53-/- medulloblastoma cells assessed as body weight loss at 25 and 50 mg/kg, ip bid for 13 days; assay type: organism-based; conditions: in vivo, 312 h; procedure, shortened: as §3

Structure (SMILES): C[C@H]1[C@@H](CC(=O)Nc2ccc(Cl)c(-c3ccccn3)c2)O[C@@H]2O[C@@]3(C)CC[C@H]4[C@H](C)CC[C@@H]1[C@@]24O3
IC50 [1]: 184 nM

Structure (SMILES): CC(=O)Nc1nc2c(s1)C[C@@H]1[C@H](C2)[C@H]([C@@H](C)C(=O)Nc2ccc(Cl)c(-c3ccccn3)c2)CC[C@H]1C
IC50 [1]: > 1000 nM

Structure (SMILES): CC1=C2C[C@H]3[C@@H](CC=C4C[C@@H](O)CC[C@@]43C)[C@@H]2CC[C@]12O[C@@H]1C[C@H](C)CN[C@H]1[C@H]2C
inhibition [2]: Active
inhibition [3]: Active

Structure (SMILES): Cc1nc2c(s1)C[C@@H]1[C@H](C2)[C@H]([C@@H](C)C(=O)Nc2ccc(Cl)c(-c3ccccn3)c2)CC[C@H]1C
IC50 [1]: > 1000 nM

Structure (SMILES): C[C@@H]1CC[C@@H]([C@@H](C)C(=O)Nc2ccc(Cl)c(-c3ccccn3)c2)[C@H]2Cc3c(c4ccccc4n3C)C[C@H]21
IC50 [1]: 476 nM

Structure (SMILES): C[C@H]1[C@@H](O[C@@H](C#N)c2ccc(Br)cc2)O[C@@H]2O[C@@]3(C)CC[C@H]4[C@H](C)CC[C@@H]1[C@@]24OO3
IC50 [4]: 10 nM

Structure (SMILES): C[C@@H]1CC[C@@H]([C@@H](C)C(=O)Nc2ccc(Cl)c(-c3ccccn3)c2)[C@H]2CC(=O)CC[C@H]21
IC50 [1]: 290 nM

Structure (SMILES): C[C@@H]1CC[C@@H]([C@@H](C)C(=O)Nc2ccc(Cl)c(-c3ccccn3)c2)C2=CC(=O)CC[C@H]21
IC50 [1]: > 1000 nM

Structure (SMILES): C[C@@H]1CC[C@@H]([C@@H](C)C(=O)Nc2ccc(Cl)c(-c3ccccn3)c2)[C@H]2Cc3c(cnn3-c3ccccc3)C[C@H]21
IC50 [1]: 327 nM

More lines, main results first:

IC50 [1]: 84.5 nM
Structure (SMILES): Cc1ccc2c(n1)[C@H]([C@@H](C)C(=O)Nc1ccc(Cl)c(-c3nc4cc(OC(F)(F)F)ccc4n3C)c1)CC[C@H]2C

IC50 [1]: > 1000 nM
Structure (SMILES): Cc1ccc2c(n1)[C@H]([C@@H](C)C(=O)Nc1ccc(Cl)c(-c3ccc(N4C[C@@H](C)O[C@@H](C)C4)cn3)c1)CC[C@H]2C

IC50 [1]: 9.53 nM
Ratio IC50 [5]: 4 to 5
inhibition [8]: Active
inhibition [9]: Dose-dependent effect
inhibition [10]: Active
inhibition [11]: Active
inhibition [15]: Active
half-life [16]: 1.4 h
half-life [17]: 5.95 h
Tmax [18]: 0.25 h
Cmax [19]: 799 ng/mL
AUC(0-t) [20]: 1460 ng·h/mL
AUC(0-t) [21]: 1780 ng·h/mL
AUC(0-inf) [22]: 1480 ng·h/mL
AUC(0-inf) [23]: 1840 ng·h/mL
clearance [24]: 9.31 mL/min/kg
MRT inf [25]: 1.53 h
MRT inf [26]: 3.97 h
Vd [27]: 2.23 L/kg
bioavailability [29]: 27.4%
Structure (SMILES): Cc1ccc2c(n1)[C@H]([C@@H](C)C(=O)Nc1ccc(Cl)c(-c3nc4ccccc4n3C)c1)CC[C@H]2C
IC50 [6]: > 20000 nM
IC50 [7]: > 15000 nM
Activity [12]: Dose-dependent effect
Activity [13]: 21.7%
Activity [14]: 4.6%
inhibition [28]: Active
inhibition in vivo at 25 mg/kg [30]: 81.7%
inhibition in vivo at 50 mg/kg [31]: 91.5%
Activity [32]: Non-Toxic

IC50 [1]: 282 nM
Structure (SMILES): Cc1ccc2c(n1)[C@H]([C@@H](C)C(=O)Nc1ccc(Cl)c(-c3nc4ccccc4s3)c1)CC[C@H]2C

IC50 [1]: 220 nM
Structure (SMILES): Cc1ccc2c(n1)[C@H]([C@@H](C)C(=O)Nc1ccc(Cl)c(-c3nc(C4CC4)no3)c1)CC[C@H]2C

IC50 [1]: 588 nM
Structure (SMILES): Cc1ccc2c(n1)[C@H]([C@@H](C)C(=O)Nc1ccc(Cl)c(-c3nnc(-c4ccnn4C)o3)c1)CC[C@H]2C

IC50 [1]: 1000 nM
Structure (SMILES): Cc1ccc2c(n1)[C@H]([C@@H](C)C(=O)Nc1cccc(-c3ccc(OC(F)(F)F)cc3)c1C)CC[C@H]2C
